Reference: ChEMBL document CHEMBL5661976 (Cancer Res, 2007)
Activity calls are given as the source filed them. The rule behind the calls is not given here.

Experiments:
[1] = target: MAP kinase-activated protein kinase 5 (Homo sapiens, UniProt Q8IW41); experiment: Inhibition of recombinant PRAK (unknown origin)
[2] = target: Ribosomal protein S6 kinase alpha-1 (Homo sapiens, UniProt Q15418); experiment: Inhibition of recombinant MAPKAP-K1a (unknown origin)
HCC827 [3] = experiment: cells; type: functional, cell-based; conditions: Homo sapiens, HCC827, 72 h
BaF3 [4] = experiment: cells; type: functional, cell-based; conditions: Mus musculus, BaF3, 72 h
BaF3 [5] = experiment: cells; type: functional, cell-based; conditions: Mus musculus, BaF3, 72 h; remark: listed apart in the source
HCC827 [6] = experiment: Antiproliferative activity against human HCC827 cells harboring EGFR Del E746_A750 mutant transfected with GFP assessed as inhibition of cell growth incubated for 72 hrs by MTS assay; type: functional, cell-based; conditions: HCC827, 72 h
Method in brief: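 MTS viable-cell assay (bioreduction to soluble formazan, spectrophotometric read) after 72 h drug exposure; cell numbers set empirically.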

BaF3 [7] = experiment: cells; type: functional, cell-based; conditions: Mus musculus, BaF3, 72 h; remark: listed apart in the source
NCI-H441 = experiment: cells; type: functional, cell-based; conditions: Homo sapiens, NCI-H441, 72 h
[8] = target: Serine/threonine-protein kinase Nek6 (Homo sapiens, UniProt Q9HC98); experiment: Inhibition of recombinant NEK6 (unknown origin)
Chain of Serine/threonine-protein kinase Nek6 (Q9HC98 whole entry): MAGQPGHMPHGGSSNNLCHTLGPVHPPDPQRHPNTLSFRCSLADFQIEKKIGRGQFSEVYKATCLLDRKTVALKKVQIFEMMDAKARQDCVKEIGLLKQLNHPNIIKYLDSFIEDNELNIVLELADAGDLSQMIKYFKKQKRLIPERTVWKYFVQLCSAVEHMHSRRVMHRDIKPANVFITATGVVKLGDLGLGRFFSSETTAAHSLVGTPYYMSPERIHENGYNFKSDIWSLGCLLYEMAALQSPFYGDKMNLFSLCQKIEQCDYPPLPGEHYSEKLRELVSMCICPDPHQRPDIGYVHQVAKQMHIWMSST

BaF3 [9] = experiment: cells; type: functional, cell-based; conditions: Mus musculus, BaF3, 72 h; remark: listed apart in the source
[10] = target: AMP-activated protein kinase, AMPK; experiment: Inhibition of recombinant AMPK (unknown origin); type: protein-complex assay, Homo sapiens
cells [11] = type: functional, cell-based; conditions: Homo sapiens, NCI-H820, 72 h
[12] = target: Mitogen-activated protein kinase 13 (Homo sapiens, UniProt O15264); experiment: Inhibition of recombinant SAPK4/p38delta (unknown origin)
Chain of Mitogen-activated protein kinase 13 (O15264 whole entry): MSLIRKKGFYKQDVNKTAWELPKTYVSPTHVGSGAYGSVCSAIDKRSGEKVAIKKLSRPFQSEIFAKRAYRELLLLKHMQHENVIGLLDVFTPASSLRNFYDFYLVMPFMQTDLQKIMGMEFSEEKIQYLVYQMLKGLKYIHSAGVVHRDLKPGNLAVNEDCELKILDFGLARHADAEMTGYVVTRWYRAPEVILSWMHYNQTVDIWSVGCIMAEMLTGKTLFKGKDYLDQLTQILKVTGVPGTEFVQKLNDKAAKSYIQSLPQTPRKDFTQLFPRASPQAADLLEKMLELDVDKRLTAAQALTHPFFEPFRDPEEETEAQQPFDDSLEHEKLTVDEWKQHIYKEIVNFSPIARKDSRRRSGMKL

[13] = target: cAMP-dependent protein kinase (PKA) (Homo sapiens, UniProt P22694+P17612+P22612); experiment: Inhibition of recombinant PKA (unknown origin); type: protein assay
H322 = experiment: cells; type: functional, cell-based; conditions: Homo sapiens, NCI-H322, 72 h
BaF3 [14] = experiment: cells; type: functional, cell-based; conditions: Mus musculus, BaF3, 72 h; remark: listed apart in the source
HCC827 [15] = experiment: Antitumor activity against human HCC827 cells expressing EGFR Del/T790M mutant xenografted in nude mouse assessed as inhibition of tumor growth at 10 mg/kg/day, po administered for 95 days and measured thrice weekly; type: functional, organism-based; conditions: time 95.0 day
Method in brief: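 Nu/nu mice under 2% isoflurane/oxygen inoculated s.c. in lower-right flank with 5 × 10^6 HCC827-GFP or HCC827-Del/T790M cells in 0.2 mL PBS; randomized at mean tumor 400 to 500 mm3. Daily oral gavage 10 mg/kg/d; caliper volume = length × width² × 0.52; body weight monitored daily; ended when control tumors reached 2000 mm3.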

BaF3 [16] = experiment: cells; type: functional, cell-based; conditions: Mus musculus, BaF3, 72 h; remark: listed apart in the source
[17] = target: MAP kinase-activated protein kinase 2 (Homo sapiens, UniProt P49137); experiment: Inhibition of recombinant MAPKAP-K2 (unknown origin)
Chain of MAP kinase-activated protein kinase 2 (P49137 whole entry): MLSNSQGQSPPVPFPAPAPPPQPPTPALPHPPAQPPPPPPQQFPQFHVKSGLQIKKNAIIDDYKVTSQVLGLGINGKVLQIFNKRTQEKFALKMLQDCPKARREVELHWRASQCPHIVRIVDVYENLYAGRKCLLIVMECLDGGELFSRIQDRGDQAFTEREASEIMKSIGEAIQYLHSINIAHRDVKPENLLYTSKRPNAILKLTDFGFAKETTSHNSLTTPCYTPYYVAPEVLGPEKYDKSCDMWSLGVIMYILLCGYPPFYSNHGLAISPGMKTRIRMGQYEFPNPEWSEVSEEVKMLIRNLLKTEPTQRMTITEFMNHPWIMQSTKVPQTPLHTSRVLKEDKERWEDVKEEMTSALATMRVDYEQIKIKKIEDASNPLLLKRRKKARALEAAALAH

NCI-H3255 [18] = experiment: cells; type: functional, cell-based; conditions: Homo sapiens, NCI-H3255, 72 h
NIH3T3 = conditions: Mus musculus, dose 1-10000 nmol/L, time 6.25 hrs
cells [19] = type: functional, cell-based; conditions: Homo sapiens, NCI-H3255GR, 72 h
[20] = target: Mitogen-activated protein kinase 12 (Homo sapiens, UniProt P53778); experiment: Inhibition of recombinant SAPK3/p38gamma (unknown origin)
Chain of Mitogen-activated protein kinase 12 (P53778 whole entry): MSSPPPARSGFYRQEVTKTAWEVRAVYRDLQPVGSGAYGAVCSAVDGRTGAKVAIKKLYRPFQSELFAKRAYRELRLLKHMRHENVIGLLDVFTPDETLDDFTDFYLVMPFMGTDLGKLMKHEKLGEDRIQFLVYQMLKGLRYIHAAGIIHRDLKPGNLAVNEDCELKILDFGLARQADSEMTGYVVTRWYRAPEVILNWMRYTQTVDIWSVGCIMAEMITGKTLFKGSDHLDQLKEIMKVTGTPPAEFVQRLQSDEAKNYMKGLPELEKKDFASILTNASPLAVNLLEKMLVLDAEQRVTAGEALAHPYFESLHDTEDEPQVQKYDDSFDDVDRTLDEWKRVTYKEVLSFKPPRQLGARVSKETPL

HCC827 [21] = conditions: Homo sapiens, dose 1-10000 nmol/L, time 12.0 hrs
[22] = target: Serine/threonine-protein kinase Sgk1 (Homo sapiens, UniProt O00141); experiment: Inhibition of recombinant SGK (unknown origin)
Chain of Serine/threonine-protein kinase Sgk1 (O00141 whole entry): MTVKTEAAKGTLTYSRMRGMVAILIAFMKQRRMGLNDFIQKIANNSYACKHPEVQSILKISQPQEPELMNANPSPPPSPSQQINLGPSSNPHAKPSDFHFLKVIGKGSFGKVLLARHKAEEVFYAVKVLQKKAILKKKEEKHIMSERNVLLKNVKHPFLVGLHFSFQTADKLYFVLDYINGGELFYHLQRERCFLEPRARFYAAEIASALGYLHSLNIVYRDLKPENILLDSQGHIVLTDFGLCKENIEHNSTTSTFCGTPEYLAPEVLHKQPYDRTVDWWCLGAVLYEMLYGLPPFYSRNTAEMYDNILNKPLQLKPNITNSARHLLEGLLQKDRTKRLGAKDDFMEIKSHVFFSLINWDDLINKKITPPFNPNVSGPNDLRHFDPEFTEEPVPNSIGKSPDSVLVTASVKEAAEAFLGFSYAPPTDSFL

HCC827 [23] = experiment: cells; type: functional, cell-based; conditions: Homo sapiens, HCC827, 72 h; remark: listed apart in the source
[24] = target: Mitogen-activated protein kinase 14 (Homo sapiens, UniProt Q16539); experiment: Inhibition of recombinant SAPK2a/p38 (unknown origin)
Chain of Mitogen-activated protein kinase 14 (Q16539 whole entry): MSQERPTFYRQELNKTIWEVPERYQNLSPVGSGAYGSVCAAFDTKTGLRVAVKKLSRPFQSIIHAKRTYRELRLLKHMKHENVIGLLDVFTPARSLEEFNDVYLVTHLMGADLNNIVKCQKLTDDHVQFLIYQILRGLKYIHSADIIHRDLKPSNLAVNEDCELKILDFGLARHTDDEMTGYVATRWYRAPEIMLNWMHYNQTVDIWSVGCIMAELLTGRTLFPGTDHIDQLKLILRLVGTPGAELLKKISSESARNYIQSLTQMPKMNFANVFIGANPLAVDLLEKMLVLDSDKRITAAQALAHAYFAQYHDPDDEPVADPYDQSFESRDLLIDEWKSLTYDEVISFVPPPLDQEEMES

[25] = target: Receptor tyrosine-protein kinase erbB-3 (Homo sapiens) (UniProt P21860); experiment: Inhibition of ERBB3 phosphorylation in human HCC827 cells expressing GFP at 1 to 10000 nmol/L incubated for 12 hrs by Western blotting analysis; type: cell-based; conditions: dose 1-10000 nmol/L
Chain of Receptor tyrosine-protein kinase erbB-3 (Homo sapiens) (P21860 whole entry): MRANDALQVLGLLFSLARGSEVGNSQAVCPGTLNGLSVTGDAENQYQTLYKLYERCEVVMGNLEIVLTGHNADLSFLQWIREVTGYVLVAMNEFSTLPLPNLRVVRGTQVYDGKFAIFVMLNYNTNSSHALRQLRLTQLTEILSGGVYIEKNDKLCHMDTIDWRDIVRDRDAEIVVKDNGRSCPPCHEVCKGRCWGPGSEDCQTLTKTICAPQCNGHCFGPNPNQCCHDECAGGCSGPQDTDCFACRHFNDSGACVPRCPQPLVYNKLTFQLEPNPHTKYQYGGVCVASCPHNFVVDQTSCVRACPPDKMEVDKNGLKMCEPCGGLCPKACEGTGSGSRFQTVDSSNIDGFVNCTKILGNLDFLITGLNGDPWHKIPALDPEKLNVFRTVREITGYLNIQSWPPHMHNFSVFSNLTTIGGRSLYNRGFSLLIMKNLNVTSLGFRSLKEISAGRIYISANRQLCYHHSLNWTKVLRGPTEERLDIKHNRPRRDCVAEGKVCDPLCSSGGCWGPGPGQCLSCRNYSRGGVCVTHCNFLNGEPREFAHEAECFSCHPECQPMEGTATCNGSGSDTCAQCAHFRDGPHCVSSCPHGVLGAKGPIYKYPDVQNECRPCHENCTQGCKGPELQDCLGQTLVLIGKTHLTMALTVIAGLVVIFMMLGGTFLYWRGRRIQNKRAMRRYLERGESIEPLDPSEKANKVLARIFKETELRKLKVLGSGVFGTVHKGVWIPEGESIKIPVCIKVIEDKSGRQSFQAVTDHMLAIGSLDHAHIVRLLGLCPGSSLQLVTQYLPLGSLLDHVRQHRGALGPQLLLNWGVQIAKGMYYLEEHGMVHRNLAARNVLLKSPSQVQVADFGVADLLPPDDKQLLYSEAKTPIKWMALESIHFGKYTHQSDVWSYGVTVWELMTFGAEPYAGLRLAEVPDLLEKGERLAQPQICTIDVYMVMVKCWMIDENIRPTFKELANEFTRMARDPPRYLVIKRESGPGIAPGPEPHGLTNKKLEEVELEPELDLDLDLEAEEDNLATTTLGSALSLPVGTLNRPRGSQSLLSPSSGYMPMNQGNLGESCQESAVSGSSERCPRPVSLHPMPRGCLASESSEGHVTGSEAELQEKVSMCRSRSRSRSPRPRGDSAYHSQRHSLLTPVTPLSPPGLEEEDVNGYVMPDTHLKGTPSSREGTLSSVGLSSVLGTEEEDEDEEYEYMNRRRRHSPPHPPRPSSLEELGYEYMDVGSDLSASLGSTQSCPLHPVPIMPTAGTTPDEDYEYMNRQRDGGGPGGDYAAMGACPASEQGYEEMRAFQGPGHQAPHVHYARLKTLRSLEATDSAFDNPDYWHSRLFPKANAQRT

A549 = experiment: cells; type: functional, cell-based; conditions: Homo sapiens, A549, 72 h
BaF3 [26] = experiment: cells; type: functional, cell-based; conditions: Mus musculus, BaF3, 72 h; remark: listed apart in the source
[27] = Inhibition of recombinant Akt (unknown origin); design: species or system Homo sapiens
NCI-H3255 [28] = experiment: cells; type: functional, cell-based; conditions: Homo sapiens, NCI-H3255, 72 h; remark: listed apart in the source
BaF3 [29] = experiment: cells; type: functional, cell-based; conditions: Mus musculus, BaF3, 72 h; remark: listed apart in the source
[30] = Inhibition of recombinant PDGF (unknown origin); design: species or system Homo sapiens
HCC4006 = experiment: cells; type: functional, cell-based; conditions: Homo sapiens, HCC4006, 72 h
cells [31] = type: functional, cell-based; conditions: Homo sapiens, NCI-H1819, 72 h
NCI-H3255 [32] = experiment: Induction of apoptosis in human NCI-H3255 cells assessed as increase in cleavage of PARP at 1 micromol/L incubated for 72 hrs by Western blotting analysis; type: functional, cell-based; conditions: dose 1.0 µmol/L
[33] = target: Receptor tyrosine-protein kinase erbB-2 (Mus musculus, UniProt P70424); experiment: Inhibition of ERBB2 expressed in mouse NIH3T3 cells; type: cell-based
Calu-3 = experiment: cells; type: functional, cell-based; conditions: Homo sapiens, Calu-3, 72 h
[34] = target: Dual specificity tyrosine-phosphorylation-regulated kinase 1A (Homo sapiens, UniProt Q13627); experiment: Inhibition of recombinant DYRK1a (unknown origin)
[35] = Inhibition of recombinant MAPK2/ERK2 (unknown origin); design: species or system Homo sapiens

Chain of MAP kinase-activated protein kinase 5 (Q8IW41 whole entry): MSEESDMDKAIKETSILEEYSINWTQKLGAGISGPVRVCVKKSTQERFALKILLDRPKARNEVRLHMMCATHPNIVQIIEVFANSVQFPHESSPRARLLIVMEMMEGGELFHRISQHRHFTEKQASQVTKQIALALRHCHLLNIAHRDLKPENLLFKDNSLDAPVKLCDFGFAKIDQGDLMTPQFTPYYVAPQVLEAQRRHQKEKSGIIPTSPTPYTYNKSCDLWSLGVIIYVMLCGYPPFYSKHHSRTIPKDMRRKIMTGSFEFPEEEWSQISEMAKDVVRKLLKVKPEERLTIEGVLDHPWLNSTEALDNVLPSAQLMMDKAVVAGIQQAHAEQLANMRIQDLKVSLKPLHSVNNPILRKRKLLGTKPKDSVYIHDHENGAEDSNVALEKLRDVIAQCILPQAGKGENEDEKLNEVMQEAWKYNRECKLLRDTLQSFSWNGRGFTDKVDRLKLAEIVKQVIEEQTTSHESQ
Chain of Ribosomal protein S6 kinase alpha-1 (Q15418 whole entry): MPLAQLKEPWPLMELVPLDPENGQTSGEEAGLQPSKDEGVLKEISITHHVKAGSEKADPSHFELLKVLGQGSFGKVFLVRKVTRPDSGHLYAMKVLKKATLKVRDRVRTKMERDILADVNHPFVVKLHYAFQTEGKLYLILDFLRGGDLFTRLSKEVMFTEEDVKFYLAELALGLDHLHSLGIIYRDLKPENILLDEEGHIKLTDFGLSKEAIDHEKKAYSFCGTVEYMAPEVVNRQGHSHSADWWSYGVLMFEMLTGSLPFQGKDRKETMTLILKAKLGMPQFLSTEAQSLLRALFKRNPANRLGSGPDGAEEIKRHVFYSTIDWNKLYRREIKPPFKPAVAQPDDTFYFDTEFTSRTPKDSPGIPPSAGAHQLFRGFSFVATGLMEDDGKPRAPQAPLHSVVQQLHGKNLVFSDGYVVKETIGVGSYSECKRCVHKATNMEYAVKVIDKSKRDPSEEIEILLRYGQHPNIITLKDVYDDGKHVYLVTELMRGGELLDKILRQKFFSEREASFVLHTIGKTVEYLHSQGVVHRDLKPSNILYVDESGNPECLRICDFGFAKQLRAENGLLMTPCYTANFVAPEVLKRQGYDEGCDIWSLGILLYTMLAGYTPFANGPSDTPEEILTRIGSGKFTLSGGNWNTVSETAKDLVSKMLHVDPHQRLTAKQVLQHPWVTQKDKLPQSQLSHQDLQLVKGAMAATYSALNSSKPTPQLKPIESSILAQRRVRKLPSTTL

COc1cc2ncnc(Nc3ccc(F)c(Cl)c3)c2cc1NC(=O)/C=C/CN1CCCCC1 [DACOMITINIB ANHYDROUS]
IC50 [1]: > 10000 nM | IC50 [2]: > 10000 nM | IC50 (HCC827 [3]): 14 nM | IC50 (BaF3 [4]): 140 nM | IC50 (BaF3 [5]): 1.2 nM | IC50 (HCC827 [6]): 2 nM | IC50 (BaF3 [7]): 270 nM | IC50 (NCI-H441): 4000 nM | IC50 [8]: > 10000 nM | IC50 (BaF3 [9]): < 1 nM | IC50 [10]: > 10000 nM | IC50 (cells [11]): 930 nM | IC50 [12]: > 10000 nM | IC50 [13]: > 40000 nM | IC50 (H322): > 10000 nM | IC50 (BaF3 [14]): 240 nM | Activity (HCC827 [15]): Active | IC50 (BaF3 [16]): 300 nM | IC50 [17]: > 10000 nM | IC50 (NCI-H3255 [18]): 7 nM | inhibition (NIH3T3): Active | IC50 (cells [19]): 119 nM | IC50 [20]: > 10000 nM | inhibition (HCC827 [21]): Active | IC50 [22]: > 10000 nM | IC50 (HCC827 [23]): 61 nM | IC50 [24]: > 10000 nM | inhibition [25]: Active | IC50 (A549): > 10000 nM | IC50 (BaF3 [26]): 2 nM | IC50 [27]: > 40000 nM | IC50 (NCI-H3255 [28]): 7 nM | IC50 (BaF3 [29]): 2.6 nM | IC50 [30]: > 10000 nM | IC50 (HCC4006): 4 nM | IC50 (cells [31]): 29 nM | Activity (NCI-H3255 [32]): Active | IC50 [33]: 41 nM | IC50 (Calu-3): 63 nM | IC50 [34]: > 10000 nM | IC50 [35]: > 10000 nM
